Experimental data collected from several papers.
Target: Protein kinase C eta type (PRKCH, Homo sapiens, UniProt P24723)

Structure (SMILES)	observed	technique	concentration	remaining binding
O=C(NCCCN1CCOCC1)c1ccc(Nc2ncc(Cl)c(-c3ccc(Cl)s3)n2)cc1	binding	competition with immobilised ligand	1 µM	100%
COc1ccnn2ncc(-c3ccnc(N(C)C)n3)c12	binding		1 µM	92%
CCCOc1ccc([C@@H]2[C@@H](C(=O)O)[C@H](c3ccc4c(c3)OCO4)CN2CC(=O)Nc2c(CC)cccc2CC)cc1	cell-free assay	competition with immobilised ligand	1 µM	100%
COc1ncc2cc3ccccc3nc2c1C#N	cell-free assay	competition with immobilised ligand	5 µM	90%
CCCCN(CCCC)C(=O)CN1C[C@H](c2cc(OC)c3c(c2)OCO3)[C@@H](C(=O)O)[C@@H]1CC(C)(C)CCC	cell-free assay	competition with immobilised ligand	1 µM	100%
F[C@@H]1CCN(c2nccc(-c3cnn4ncccc34)n2)C1	binding		1 µM	100%
COc1cnc(Nc2cccc(S(N)(=O)=O)c2)nc1N1CCN(c2ccccc2)C(=O)C1	binding	competition with immobilised ligand	1 µM	95%
COc1ccc2c(c1)O[C@@H](c1ccc(OC)c(OC)c1)C[C@H]2NC(=O)C1(c2ccc3c(c2)OC(F)(F)O3)CC1	cell-free assay	competition with immobilised ligand	1 µM	96%
CCN1CCN(Cc2ccc(C(=O)Nc3ccc(C)c(Oc4ccc5c(c4)CC(=O)N5)c3)cc2C(F)(F)F)CC1	binding	competition with immobilised ligand	1 µM	100%
CN(C)c1nccc(-c2cnc3ncccn23)n1	binding		1 µM	100%
COc1cc(-c2cn(C3CCc4c(F)cccc4N(CC(F)(F)F)C3=O)nn2)ccc1-n1cnc(C)c1 (stereo not shown)	cell-free assay	competition with immobilised ligand	1 µM	100%
Cc1cnc(Nc2ccc(C(=O)N3CCC(N4CCCC4)CC3)cc2)nc1-c1cc2ccccc2s1	binding	competition with immobilised ligand	1 µM	15%
C[C@@H]1CN(c2cc(-c3n[nH]c4ccc(OC5(C)CC5)cc34)ncn2)C[C@H](C)O1	cell-free assay	competition with immobilised ligand	0.1 µM	92%
C[C@@H](c1ccc(-n2cnc3c(N)ncnc32)cc1)N1CCc2nn(C)c(Cc3ccccc3)c2C1=O	binding	competition with immobilised ligand	0.1 µM	100%
O=C(c1ccc(Nc2ncc(Cl)c(-c3cc4ccccc4s3)n2)cc1)N1CCC(N2CCCC2)CC1	binding	competition with immobilised ligand	1 µM	12%
CN(C)c1nccc(-c2cnn3ncccc23)n1	binding		1 µM	100%
CNC(=O)[C@@H]1CC[C@@H](n2c(-c3ccc4cnccc4c3)nc3ccc(C(=O)NCc4cccc(C(N)=O)c4)cc32)C1	binding	competition with immobilised ligand	1 µM	100%
Cn1nc(C(=O)NCc2ccc(C(=O)O)cc2)cc1-c1ccc2[nH]ccc2c1	cell-free assay	competition with immobilised ligand	0.1 µM	84%
CN(C)c1ncc(F)c(-c2cnn3ncccc23)n1	binding		1 µM	100%
O=C(NCC1CCOCC1)c1n[nH]cc1NC(=O)c1c(F)cccc1F	binding	competition with immobilised ligand	1 µM	92%
C[C@H](c1ccnc(Nc2nc3ccc(-c4cc(N(C)C)ncn4)cc3[nH]2)c1)N1CCN(C(=O)CC(F)(F)F)CC1	cell-free assay	competition with immobilised ligand	0.1 µM	84%
N[C@H]1CCN(c2nccc(-c3cnn4ncccc34)n2)C1	binding		1 µM	88%
